Laboratory results as given in ChEMBL document CHEMBL1800073, “Inhibition of 1-deoxy-D-xylulose-5-phosphate reductoisomerase by lipophilic phosphonates: SAR, QSAR, and crystallographic studies” (J Med Chem, 2011).
Active and inactive are the calls of the source. No cut-off for these calls is given here.

Key:
[1] = Inhibition of Escherichia coli recombinant DXR using DXP as substrate and MgCl2 as cofactor preincubated for 10 mins
Summary of the method: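 Purified enzyme at 10 nM in 50 mM HEPES pH 7.5 with 2 mM MgCl2, 50 µM NADPH and 25 µg/mL BSA. Inhibitor was preincubated with the enzyme for 10 min at 30 °C, then 100 µM DXP was added. IC50 came from dose-response fits of initial velocities, at least three experiments.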

Escherichia coli = experiment: Inhibition of Escherichia coli recombinant DXR using DXP as substrate and MgCl2 as cofactor at 100 uM preincubated for 10 mins
Summary of the method: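 Purified recombinant EcDXR (10 nM) with 2 mM MgCl2, 50 µM NADPH, 50 mM HEPES pH 7.5, 25 µg/mL BSA. Inhibitor pre-incubated with enzyme 10 min at 30 °C; reaction started with 100 µM DXP; NADPH consumption followed at 340 nm.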

[2] = molecular target: T1, 1-deoxy-D-xylulose 5-phosphate reductoisomerase (Mycobacterium tuberculosis) (UniProt P9WNS1); experiment: Inhibition of Mycobacterium tuberculosis recombinant DXR expressed in Escherichia coli BL21 (DE3) using DXP as substrate and MgCl2 as cofactor at 100 uM preincubated for 10 mins
T1 sequence (whole entry): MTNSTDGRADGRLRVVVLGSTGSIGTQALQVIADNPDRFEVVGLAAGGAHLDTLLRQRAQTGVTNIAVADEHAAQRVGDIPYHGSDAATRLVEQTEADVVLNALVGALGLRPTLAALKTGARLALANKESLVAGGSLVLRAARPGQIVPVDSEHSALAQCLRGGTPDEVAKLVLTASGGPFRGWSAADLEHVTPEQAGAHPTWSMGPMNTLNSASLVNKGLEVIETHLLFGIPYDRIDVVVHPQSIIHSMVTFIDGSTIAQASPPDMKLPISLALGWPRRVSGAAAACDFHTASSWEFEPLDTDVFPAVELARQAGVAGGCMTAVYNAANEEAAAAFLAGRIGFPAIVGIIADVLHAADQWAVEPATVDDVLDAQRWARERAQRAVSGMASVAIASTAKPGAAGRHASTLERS
Summary of the method: (§1)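 Assay used 50 nM enzyme in 50 mM HEPES pH 7.6 with 4 mM MgCl2, 50 µM NADPH and 25 µg/mL BSA, plus 100 µM DXP added after a 10 min, 30 °C preincubation. IC50 came from initial velocities, at least three experiments.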

[3] = molecular target: T2, 1-deoxy-D-xylulose 5-phosphate reductoisomerase (Mycobacterium tuberculosis, UniProt P9WNS1); experiment: Inhibition of Mycobacterium tuberculosis recombinant DXR expressed in Escherichia coli BL21 (DE3) using DXP as substrate and MgCl2 as cofactor preincubated for 10 mins; summary of the method: as §1
T2 sequence (P9WNS1 whole entry): T1 sequence (whole entry)

[4] = Inhibition of DXR

Row | Compound | pKi [1] | inhibition (Escherichia coli) | inhibition [2] | Ki [1] [µM] | Ki [3] [µM] | IC50 [4] [µM]
1 | O=P(O)(O)CCc1ccccc1O | 3.52 | inactive | inactive | – | – | –
2 | O=P(O)(O)Cc1ccncc1 | 5.46 | – | – | 3.5 | 6.8 | –
3 | O=P(O)(O)Cc1ccc2ccccc2n1 | 5.1 | – | – | 7.9 | 6.9 | –
4 | CC(=O)N(O)CCC(c1ccc(Cl)c(Cl)c1)P(=O)(O)O (racemic) | 7.44 | – | – | 0.036 | 1.5 | –
5 | O=C(Cc1ccccn1)NO | 3.52 | inactive | inactive | – | – | –
6 | O=C(Cc1ccc(-c2ccccc2)cn1)NO | < 3.52 | inactive | inactive | – | – | –
7 | O=P(O)(O)Cc1ccc(Cl)c(Cl)c1 | 3.52 | inactive | inactive | – | – | –
8 | O=C(O)Cc1cccnc1 | < 3.52 | inactive | inactive | – | – | –
9 | O=P(O)(O)Cc1ccc(-c2ccccc2)cn1 | 6.38 | – | – | 0.42 | 3.2 | –
10 | O=C(O)c1ccc(-c2ccccc2)cn1 | < 3.52 | inactive | inactive | – | – | –
11 | O=P(O)(O)C(Nc1ccc(Cl)cn1)P(=O)(O)O | – | – | inactive | 15.3 | – | 7
12 | O=P(O)(O)Cc1cc(-c2ccccc2)ccn1 | 5.96 | – | – | 1.1 | 6.9 | –
13 | O=P(O)(O)Cc1ccccn1 [PYRIDIN-2-YLMETHYLPHOSPHONIC ACID] | 5.64 | – | – | 2.3 | 1.6 | –
14 | O=P(O)(O)Cc1ccc(Br)cn1 | 5.17 | – | – | 6.7 | 45.2 | –
15 | O=P(O)(O)Cc1ccc(-c2ccc(F)cc2)cn1 | 5.96 | – | – | 1.1 | 50.7 | –
16 | O=P(O)(O)CCCc1ccccn1 | 5.02 | – | inactive | 9.5 | – | –
17 | O=P(O)(O)Cc1ccncn1 | 5.46 | – | – | 3.5 | 12.4 | –
18 | O=c1ccc(CP(=O)(O)O)cn1O | 3.52 | inactive | inactive | – | – | –
19 | O=P(O)(O)Cc1ccc(-c2ccc(Cl)cc2)cn1 | 5.8 | – | inactive | 1.6 | – | –
20 | O=S(=O)(O)Cc1ccc(-c2ccccc2)cn1 | < 3.52 | inactive | inactive | – | – | –
21 | O=c1ccc(-c2ccccc2)cn1O [1-HYDROXY-5-PHENYLPYRIDIN-2(1H)-ONE] | – | – | – | 0.7 | 21.8 | –
22 | O=P(O)(O)Cc1cc(-c2ccc(F)cc2)ccn1 | 5.46 | – | inactive | 3.5 | – | –
23 | O=P(O)(O)Cc1cccc(O)c1O | 3.52 | inactive | inactive | – | – | –
24 | O=P(O)(O)C(Nc1nccc2ccccc12)P(=O)(O)O | – | – | – | 6.3 | – | 4

Row | Compound | pKi [1] | inhibition (Escherichia coli) | inhibition [2] | Ki [1] [µM] | Ki [3] [µM] | IC50 [4] [µM]
25 | O=C(O)Cc1ccncc1 | 3.52 | inactive | inactive | – | – | –
26 | O=P(O)(O)Cc1cccnc1 | 5.3 | – | inactive | 5 | – | –
27 | O=P(O)(O)Cc1cccc(Br)n1 | 5.46 | – | inactive | 3.6 | – | –
28 | O=P(O)(O)Cc1cc(Br)ccn1 | 5.46 | – | – | 3.5 | 32.7 | –
29 | O=P(O)(O)Cc1ccc(O)cn1 | 6.15 | – | – | 0.7 | 17.3 | –
30 | O=P(O)(O)Cc1ccc(OCc2ccccc2)cn1 | 3.52 | inactive | inactive | – | – | –
31 | O=P(O)(O)Cc1ccccc1 [BENZYLPHOSPHONIC ACID] | 3.52 | inactive | inactive | – | – | –
32 | O=P(O)(O)CCc1ccccn1 | 4.73 | – | inactive | 18.6 | – | –
33 | O=P(O)(O)Cc1cnccn1 | 4.95 | – | inactive | 11.2 | – | –
34 | O=P(O)(O)CCc1ccccc1 | 3.52 | inactive | inactive | – | – | –
35 | O=P(O)(O)c1ccccc1 [PHENYLPHOSPHONIC ACID] | 3.52 | inactive | inactive | – | – | –
36 | O=C(NO)c1ccccn1 | < 3.52 | inactive | inactive | – | – | –
37 | O=CN(O)CCC(c1ccc(Cl)c(Cl)c1)P(=O)(O)O (centres undefined) | 7.24 | – | – | 0.058 | 1.2 | –
38 | O=P(O)(O)c1ccccn1 | 3.52 | inactive | inactive | – | – | –
39 | O=P(O)(O)Cc1ccc(-c2ccc3ccccc3c2)cn1 | 4.86 | – | inactive | 13.9 | – | –
40 | O=C(O)Cc1ccccn1 | 3.52 | inactive | inactive | – | – | –
41 | O=c1cccc(CCP(=O)(O)O)[nH]1 | 3.52 | inactive | inactive | – | – | –
42 | COc1cccc(-c2ccc(CP(=O)(O)O)nc2)c1 | 5.46 | – | inactive | 3.6 | – | –
43 | O=P(O)(O)Cc1cccc(-c2ccccc2)n1 | 5.46 | – | inactive | 3.5 | – | –
44 | Cc1ccc(-c2ccc(CP(=O)(O)O)nc2)cc1 | 5.41 | – | inactive | 3.9 | – | –
45 | O=C(O)c1ccccn1 [2-PICOLINIC ACID] | 3.52 | inactive | inactive | – | – | –
46 | CC(=O)N(O)CCCP(=O)(O)O [FR-900098] | 7.72 | – | – | 0.019 | 0.13 | –
47 | O=C(O)Cc1ccc(-c2ccccc2)cn1 | < 3.52 | inactive | inactive | – | – | –
